Compounds with a hit are over-represented: about 1.9% of the library has one in this group of screens.
SUMO HTRF inh = blocks human SUMOylation mediated by UBC9 | AID 2006 | inhibition, % at 35 µM | HTRF SUMOylation assay, SAE1/SAE2 + UBC9, in vitro | P63279 | 290,000 compounds, 0.36% hits; in the data active means inhibition above about 50%, passing the limit was not always enough
STEP inh = inhibitors of human striatal-enriched phosphatase STEP. recombinant STEP, OMFP fluorogenic substrate, fluorescence. inhibition, % at 20 µM. 360,000 compounds, 0.25% hits. AID 588621;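 active means inhibition at 20 µM, scaled per plate between control wells, above about 37%, limit read from the data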
Target sequence (P54829 whole entry, looked up): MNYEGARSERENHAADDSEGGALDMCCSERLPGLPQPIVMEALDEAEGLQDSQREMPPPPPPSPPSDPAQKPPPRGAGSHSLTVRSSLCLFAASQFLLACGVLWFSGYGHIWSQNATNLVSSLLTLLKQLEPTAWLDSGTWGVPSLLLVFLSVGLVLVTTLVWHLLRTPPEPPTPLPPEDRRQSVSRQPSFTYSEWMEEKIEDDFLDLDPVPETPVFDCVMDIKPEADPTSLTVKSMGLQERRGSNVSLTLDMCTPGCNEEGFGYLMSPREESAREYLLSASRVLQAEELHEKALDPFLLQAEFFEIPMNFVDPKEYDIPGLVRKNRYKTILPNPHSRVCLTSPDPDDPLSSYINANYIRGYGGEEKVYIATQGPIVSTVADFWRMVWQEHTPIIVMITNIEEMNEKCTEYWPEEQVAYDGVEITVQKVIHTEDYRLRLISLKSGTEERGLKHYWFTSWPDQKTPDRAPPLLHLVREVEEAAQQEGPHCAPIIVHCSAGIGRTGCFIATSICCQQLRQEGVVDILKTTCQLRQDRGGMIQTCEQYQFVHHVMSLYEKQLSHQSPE
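Assay system: isolated STEP enzyme / Timing: 20 min at room temperature, dark / Doses: 20 µM, 1% DMSO / Technique: fluorescence intensity, excitation 480 nm, emission 540 nm / Reagent: fluorogenic phosphatase substrate OMFP at 25 µM final / Measure: percent inhibition scaled to no-enzyme and uninhibited-enzyme controls, plate-pattern corrected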
SUMO1-SIM PPI = alters human SUMO1 binding to SIM partners. P63165. SUMO1 binding to a labelled peptide, TR-FRET, 1 h. inhibition, % at 20 µM. 360,000 compounds, 0.33% hits. AID 602429; in the data active means inhibition above about 37%
LMPTP block = LMPTP (human) inhibition; P24666; recombinant LMPTP-A, OMFP fluorogenic substrate, fluorescence intensity; inhibition, % at 20 µM; 360,000 compounds, 0.22% hits; AID 651560;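 active means compounds that cut the enzyme signal by at least half of the control window in the single-dose screen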
Target sequence (P24666 whole entry, looked up): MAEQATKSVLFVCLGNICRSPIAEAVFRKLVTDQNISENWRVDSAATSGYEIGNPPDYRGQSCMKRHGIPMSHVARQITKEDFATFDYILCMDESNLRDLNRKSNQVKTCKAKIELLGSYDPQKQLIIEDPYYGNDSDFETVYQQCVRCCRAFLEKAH
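test system = LMPTP-A | amount = 0.625 nM LMPTP-A final | reagent = fluorogenic phosphatase substrate OMFP at 400 µM final | incubation = 50 min at room temperature | benchmarks = no-enzyme low control, uninhibited high control | medium = Bis-Tris pH 6.0, DTT, detergent | signal = fluorescence intensity of OMFP turnover product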
DNMT1 block = blocks human DNA methyltransferase DNMT1 | P26358 | DNMT1 molecular beacon, Hinp1I cleavage, fluorescence | 360,000 compounds, 0.83% hits | inhibition (reported as % activation of signal), % at 10 µM; in the data active means inhibition above about 50%
Scp1 inh = inhibitors of human Scp-1 phosphatase; Recombinant Scp1, phosphopeptide, malachite green phosphate absorbance; 340,000 compounds, 0.88% hits; Q9GZU7; inhibition, % at 20 µM;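 active means inhibition above about 50% at 20 µM, limit read from the data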
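Times: enzyme reaction 45 min at room temperature, colour 5 min, stabilisation 30 min. Material: SCP-1 catalytic fragment, aa 76-261. Medium: Acidic Tris acetate buffer with magnesium and detergent. Signal: colorimetric free-phosphate detection, absorbance 630 nm. Read-out basis: % inhibition of SCP-1 phosphate liberation. Reagent: Phosphorylated 17-residue peptide substrate.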
Scp1 confirm = Scp-1 (human) inhibition, single-dose confirmed; recombinant SCP-1 catalytic domain, phosphate release, malachite green absorbance; 2,500 compounds, 61% hits; inhibition, % at 20 µM; shares compounds with Scp1 inh
MG interference = colorimetric interference in Scp-1 counter-screen; shares compounds with Scp1 inh; Colorimetric interference counterscreen, malachite green absorbance 630 nm; apparent inhibition (interference), % at 20 µM; 2,500 tested, under 10 active; AID 540313;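 further: compounds added after enzyme reaction finished so only phosphate colour detection is probed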
Scp1 DSF = Scp-1 (human) binding by thermal shift; shares compounds with Scp1 inh; Recombinant SCP1, Sypro Orange thermal shift Tm; thermal shift relative to vanadate control, % at 40 µM; 1,500 compounds, 25% hits; AID 540329;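 active means substances whose mean melting-temperature shift, as a percentage of the reference inhibitor's shift, reaches about 5.3%, limit read from the data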
Of the large screens only hits and unclear results are named; the others gave an inactive call (follow-up assays come after a bar, where shown).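 How the source made its calls, unless noted: active means inhibition of at least 30% at 20 µM; inactive means the rest.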

Cc1c(C(=O)OC2CCCC2)[nH]c2c1C(=O)CC(c1ccco1)C2 (stereo not drawn)	none
O=C(O)c1cccc2c1C(=O)c1ccccc1C2=O	none
CC1C(=O)Nc2ccc(S(=O)(=O)NCc3ccc(Cl)cc3)cc2NC1=O (stereo not drawn)	none | Scp1 confirm inactive | MG interference inactive
Cc1sc2nc(SCC(=O)NCc3ccco3)n(C)c(=O)c2c1C	none
COc1cc(/C=C2\C(=N)N3N=C(S(C)(=O)=O)SC3=NC2=O)ccc1OC(=O)c1ccco1	Scp1 inh 52.0 | Scp1 confirm 68.5 | MG interference inactive | Scp1 DSF 10.9
COc1ccc(-c2nc3c4ccccc4ccn3c2Cc2ccccc2C(F)(F)F)cc1OC	none (no result: SUMO HTRF inh, Scp1 inh)
O=C(COc1ccc2ccccc2c1)NNC(=O)c1ccc([N+](=O)[O-])cc1	Scp1 inh 54 | Scp1 confirm 74 | MG interference inactive | Scp1 DSF 7.2
O=C1CCCN1CCCNS(=O)(=O)c1ccc(F)cc1F	none | Scp1 confirm inactive | MG interference inactive
O=[N+]([O-])c1cc(S(=O)(=O)Nc2ccccc2)ccc1Nc1ccccc1	Scp1 inh 61 (no result: SUMO HTRF inh) | Scp1 confirm inactive | MG interference inactive
COc1ccc2[nH]cc(C(O)CN3CCC(C(N)=O)CC3)c2c1 (stereo not drawn)	Scp1 inh 71 | Scp1 confirm inactive | MG interference inactive
Cc1ccc(-c2ccc(/C=C3\SC(N4CCOCC4)=NC3=O)o2)cc1	none
Cc1ccc(Cl)c(OCC(=O)Nc2cc(S(=O)(=O)N3CCOCC3)ccc2N2CCCC2)c1	none
O=C(COc1cccnc1[N+](=O)[O-])Nc1ccc2c(c1)OC(F)(F)O2	none
FC(F)(F)c1nc(-c2ccncc2)ncc1-c1nnnn1-c1ccccc1	Scp1 inh 78.1 | Scp1 confirm inactive | MG interference inactive
Cc1cc(Nc2ccc(Cl)cc2)n(-c2cccc(Cl)c2)n1	none
Cc1ccc(CC(CC(=O)O)C(=O)Nc2ccc(Cl)cc2)cc1 (stereo not drawn)	none
Cc1nnc(NC(=O)c2ccc(S(=O)(=O)N3CC(C)CC(C)C3)cc2)o1 (stereo not drawn)	none
Oc1ccc(C=Nc2ccc(N3CCOCC3)cc2)c(O)c1	Scp1 inh 52 | Scp1 confirm 45 | MG interference inactive | Scp1 DSF inactive
CCN(Cc1ccccc1)C1CCN(Cc2ccc(SC)cc2)CC1	none
O=C(CSc1ncccc1-c1nc2ccccc2[nH]1)NCc1ccco1	Scp1 inh 56 | Scp1 confirm 66 | MG interference inactive | Scp1 DSF 6.5
COc1ccc(C2Nc3ccccc3NC3=C2C(=O)CC(C)(C)C3)cc1O (stereo not drawn)	Scp1 inh 56 | Scp1 confirm inactive | MG interference inactive
O=C(NNC(=O)c1ccc2ccccc2c1)c1ccc(Cl)c(Cl)c1	Scp1 inh 64 (no result: SUMO HTRF inh) | Scp1 confirm 58 | MG interference inactive | Scp1 DSF inactive
CCCCCNC(=O)C(c1ccncc1)n1c(=O)c(-c2cc3ccccc3[nH]2)nc2ccccc21 (stereo not drawn)	none (no result: SUMO HTRF inh, STEP inh, DNMT1 block, Scp1 inh)
COc1ccc(-c2nonc2NC(=O)c2ccco2)cc1OC	Scp1 inh 58 | Scp1 confirm inactive | MG interference inactive
CCn1nc([N+](=O)[O-])c2c(-c3nc4ccccc4o3)c(N)n(CCCOC)c2c1=O	Scp1 inh 84.8 | Scp1 confirm 78.3 | MG interference inactive | Scp1 DSF inactive
COc1ccc(NC(=O)/C(C#N)=C/c2ccc(-c3ccccc3C(=O)O)o2)cc1	none
Cn1nc(CC(=O)NC2CCCCCC2)c2ccccc2c1=O	Scp1 inh 75.6 | Scp1 confirm inactive | MG interference inactive
O=C(CN1C(=O)NC2(CCCCC2)C1=O)NCC(=O)Nc1ccc(F)c(F)c1	none (no result: SUMO HTRF inh) | Scp1 confirm inactive | MG interference inactive
CCOC(=O)C(=O)NCc1ccc(/C=C2/N=C(C)C(C(=O)OCC)=C2O)o1	none
O=C(NCC1CC1)c1ccc(-c2cn[nH]c2)c2ccoc12	none (no result: SUMO HTRF inh, Scp1 inh)
CC1CCCN(S(=O)(=O)c2ccc(S(=O)(=O)N3CCC4(CC3)OCCO4)cc2)C1 (stereo not drawn)	none
CCOC(=O)N1CCC(N2Cc3cccc(C(=O)Nc4ccc(OCC)cc4)c3C2=O)CC1	none
COc1ccc(/C=C2\SC(=S)N(C(Cc3ccccc3)C(=O)O)C2=O)cc1 (stereo not drawn)	none
CN(/N=C/c1cccnc1)c1cnn(-c2ccc(F)c(Cl)c2)c(=O)c1Cl	Scp1 inh 75.0 | Scp1 confirm 39.1 | MG interference inactive | Scp1 DSF inactive
N=C1/C(=C\c2coc3ccccc3c2=O)C(=O)N=C2SC(c3ccncc3)=NN12	none
COc1cc(C2CC(=O)NC3=C2C(=O)CC(C)(C)C3)ccc1O (stereo not drawn)	none | Scp1 confirm inactive | MG interference inactive
Cc1cc(N=NC(=O)c2ccccc2O)c2ccccc2c1O	STEP inh 97, Scp1 inh 95 | Scp1 confirm 79 | MG interference inactive | Scp1 DSF 12
CC(C)c1ccc(NC(=O)C2CC(=O)N(C(C)C)C2)cc1 (stereo not drawn)	none | Scp1 confirm inactive | MG interference inactive
Cn1cc(CN2CCC(C(=O)N3CCCC3)CC2)c(-c2ccccc2F)n1	none
O=C1NC(=O)/C(=C/c2cc3c(cc2Br)OCO3)S1	none
CN1/C(=C/c2cccc[n+]2CCO)Sc2ccccc21	Scp1 inh 103.0 | Scp1 confirm inactive | MG interference inactive
O=[N+]([O-])c1ccc(COc2ccc(CNc3ccccc3)cc2)cc1	none
C/C(=N\NC(=O)Cc1cccn1C)c1ccco1	none
COc1ccccc1NC(=O)CNc1ccc(F)c(Cl)c1	none
CCCCn1c(N)c(N(CC)C(=O)c2c(C)noc2C)c(=O)[nH]c1=O	none (no result: SUMO HTRF inh)
CN1OC[C@@H]2CN[C@H](c3ccc(-c4cccc(F)c4)cc3)C[C@@H]21	none (no result: SUMO HTRF inh, Scp1 inh)
CCCNC(=S)N1CCC(NC(=O)C2CCCCC2)CC1	none
O=C(CSc1nc2sc3c(c2c(=O)n1-c1ccccc1)CCCC3)N/N=C/c1ccc(C(=O)O)cc1	Scp1 inh 50.7 | Scp1 confirm 38.5 | MG interference inactive | Scp1 DSF inactive
CCOc1cc(/C=N/N=C2/NC(=O)C(CC(=O)O)S2)ccc1OCc1ccc(Cl)cc1 (stereo not drawn)	Scp1 inh 75.4 | Scp1 confirm 68.8 | MG interference inactive | Scp1 DSF inactive

Source: PubChem BioAssay
